Experimental findings from ChEMBL document CHEMBL2150909, “Imidazo[1,2-a]pyridines: orally active positive allosteric modulators of the metabotropic glutamate 2 receptor” (J Med Chem, 2012) are described below.

Data set [1] is described as follows: Half life in Sprague-Dawley rat at 10 mg/kg, po and 1.25 mg/kg, iv. It counts as ADME, organism-based. The note with it: in vivo. Put shortly: (§1)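 Male Sprague-Dawley rats given 10 mg/kg orally and/or 1.25 mg/kg intravenously; compound formulated in 20% HP-β-CD at pH 4. Cmax, tmax, AUC0−inf, t1/2, clearance and oral bioavailability F derived from plasma levels; geometric mean of at least two runs ± SEM.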

Data set [2] in a line: Drug uptake in SPF Swiss mouse brain at 10 mg/kg, sc after 4 hrs. In kind it is ADME, organism-based. Also on record: dose 10 mg/kg, route subcutaneous. The note with it: read-out: Drug uptake. Put shortly: (§2)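 Male Swiss SPF mice dosed subcutaneously at 10 mg/kg in 20% HP-β-CD, pH 4. Brain levels measured in ng/g and plasma levels in ng/mL at the stated time, with brain/plasma ratio; geometric mean of at least two runs ± SEM.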

Data set [3] is described as follows: Oral bioavailability in Sprague-Dawley rat at 10 mg/kg. The note with it: in vivo. It counts as ADME, organism-based. Put shortly: as §1
A short description of data set [4]: Cmax in Sprague-Dawley rat at 10 mg/kg, po and 1.25 mg/kg, iv. In kind it is ADME, organism-based. The note with it: in vivo. Put shortly: as §1
The nature of data set [5]: Drug uptake in SPF Swiss mouse brain at 10 mg/kg, sc after 2 hrs. It counts as ADME, organism-based. Also on record: dose 10 mg/kg, route subcutaneous. The note with it: read-out: Drug uptake. Put shortly: as §2
Data set [6] is described as follows: Plasma concentration in SPF Swiss mouse at 10 mg/kg, sc after 2 hrs. It counts as ADME, organism-based. Also on record: dose 10 mg/kg, route subcutaneous. Put shortly: as §2
The nature of data set [7]: AUC (0 to infinity) in Sprague-Dawley rat at 10 mg/kg, po and 1.25 mg/kg, iv. It counts as ADME, organism-based. The settings on record: plasma. Put shortly: as §1
Data set [8] in a line: Metabolic stability of human liver microsomes assessed as compound metabolized at 5 uM after 15 mins. In kind it is ADME, Microsome. The settings on record: read-out: Drug metabolism. Put shortly:
(§3)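 Test compound at 5 μM incubated 15 min with rat or human liver microsomes; read-out is percent of compound metabolized.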
In general terms: Microsomes from liver hold many membrane-bound enzymes, among them those of drug oxidation.

Data set [9] is described as follows: Metabolic stability of Sprague-Dawley rat liver microsomes assessed as compound metabolized at 5 uM after 15 mins. It counts as ADME, Microsome. The settings on record: read-out: Drug metabolism. Put shortly: as §3
The nature of data set [10]: Tmax in Sprague-Dawley rat at 10 mg/kg, po and 1.25 mg/kg, iv. It counts as ADME, organism-based. The note with it: in vivo. Put shortly:
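Rat pharmacokinetics in Sprague−Dawley rats: oral 10 mg/kg and intravenous 1.25 mg/kg, formulated in 20% HP-β-CD at pH 4. Plasma profiles used for Cmax, tmax, AUC0−inf and t1/2. Reported as geometric means of at least two runs ± SEM.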

A short description of data set [11]: Ratio of drug level in brain to plasma of SPF Swiss mouse at 10 mg/kg, sc after 2 hrs. In kind it is ADME, organism-based. On the set-up: dose 10 mg/kg, route subcutaneous. The settings on record: read-out: BPR. Put shortly:
(§4)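 Male Swiss SPF mice, single subcutaneous dose of 10 mg/kg in 20% HP-β-CD at pH 4. Brain levels (ng/g) and plasma levels (ng/mL) measured at the stated time after dosing; brain-to-plasma ratio taken from these. Geometric mean of at least two runs ± SEM.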

Data set [12] is described as follows: Drug uptake in SPF Swiss mouse brain at 10 mg/kg, sc after 1 hr. It counts as ADME, organism-based. On the set-up: dose 10 mg/kg, route subcutaneous. The note with it: read-out: Drug uptake. Put shortly: as §2
Data set [13] in a line: Ratio of drug level in brain to plasma of SPF Swiss mouse at 10 mg/kg, sc after 1 hr. In kind it is ADME, organism-based. On the set-up: dose 10 mg/kg, route subcutaneous. The settings on record: read-out: BPR. Put shortly:
as §4

A short description of data set [14]: Ratio of drug level in brain to plasma of SPF Swiss mouse at 10 mg/kg, sc after 4 hrs. It counts as ADME, organism-based. The note with it: read-out: BPR. Also on record: dose 10 mg/kg, route subcutaneous. Put shortly:
as §4

Data set [15] in a line: Plasma concentration in SPF Swiss mouse at 10 mg/kg, sc after 4 hrs. It counts as ADME, organism-based. On the set-up: dose 10 mg/kg, route subcutaneous. Put shortly:
as §2

The nature of data set [16]: Plasma concentration in SPF Swiss mouse at 10 mg/kg, sc after 1 hr. In kind it is ADME, organism-based. Also on record: dose 10 mg/kg, route subcutaneous. Put shortly:
as §2

Data set [17] in a line: Clearance in Sprague-Dawley rat at 10 mg/kg, po and 1.25 mg/kg, iv. It counts as ADME, organism-based. The note with it: in vivo. Put shortly: as §1

For the compound `N#Cc1c(-c2ccc(Oc3ccccc3)cc2)ccn2c(CC(F)(F)F)cnc12`, the half-life (in general, the time in which the quantity being followed falls by half) in data set [1] is 2.1 h. For the same compound, the concentration at 4 h was 221 ng/g in data set [2] and 114 ng/mL in data set [15]. Further, the bioavailability (as a rule, the share of a dose that reaches the circulation, judged against a reference dose that is usually intravenous) in [3] amounted to 27%. Moreover, the peak level in [4] (Cmax) was 274 ng/mL. Further, the concentration at 2 h in [5] turned out to be 1530 ng/g; in [6] it was 893 ng/mL. In addition, the AUC(0-inf) (in general, the area under the concentration-time curve extrapolated to infinity) in data set [7] was 714 ng·h/mL. Moreover, the metabolised at 0.25 h, 5 µM in [8] and in data set [9] was 23% throughout. In addition, in data set [10], the Tmax – broadly, the time from dosing to the highest level – was 0.5 h. Further, the Kp at 2 h in [11] is 1.7. The concentration at 1 h in [12] was found to be 1840 ng/g; in data set [16], 1040 ng/mL. Also, the Kp at 1 h in data set [13] came out at 1.8. Further, the Kp at 4 h in data set [14] came to 1.9. This compound also showed a clearance in data set [17] of 56.7 mL/min/kg.
